Data reported in ChEMBL document CHEMBL5104212, “Green synthesis of 3-methyl-4-(hetero)aryl methylene isoxazole-5(4H)-ones using WEOFPA/glycerol: evaluation of anticancer and electrochemical behaviour properties” (RSC Med Chem, 2022).

Experiments:
A549 = assay: Anticancer activity against human A549 cells assessed as inhibition of cell growth incubated for 48 hrs by MTT assay; type: functional, cell-based; settings: A549, 48 h
Outline: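 A549 cells were seeded in 96-well plates and held overnight at 37°C, 95% humidity, 5% CO₂. Compounds came from DMSO stock dilution series and were added at 100, 50, 25, 12.5, 6.25 and 3.125 μg/mL for 48 hrs. Wells were PBS-washed, given MTT for 4h at 37°C, and formazan was dissolved in DMSO. A570 was read, and survival was taken as mean test OD over mean negative-control OD ×100.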

[1] = Electrochemical behavior of the compound assessed as oxidation potential peak by measuring […] current in DMSO using Ag/AgCl reference electrode by cyclic voltammetry; type: physicochemical
[2] = Electrochemical behavior of the compound assessed as reduction potential peak by measuring […] current in DMSO using Ag/AgCl reference electrode by cyclic voltammetry; type: physicochemical

| IC50 (A549) [µM] | Activity [1] | Activity [2] | Compound |
| --- | --- | --- | --- |
| 8.99 | Active | Active | CC1=NOC(=O)/C1=C/c1c(Cl)[nH]c2ccccc12 |
| 14.2 | Active | Active | CC1=NOC(=O)C1Cc1cccs1 (stereo not given) |
| 183 | Active | Active | CC1=NOC(=O)/C1=C/c1ccc[nH]1 |
| 12.3 | Active | Active | CC1=NOC(=O)/C1=C/c1cn(-c2ccccc2)cc1-c1ccccc1 |
| 37.4 | Active | Active | CC1=NOC(=O)/C1=C/c1c(-c2ccccc2)[nH]c2ccccc12 |
| 8.73 | – | – | COc1cccc2c1C(=O)c1c(O)c3c(c(O)c1C2=O)C[C@@](O)(C(=O)CO)C[C@@H]3O[C@H]1C[C@H](N)[C@H](O)[C@H](C)O1 [DOXORUBICIN] |
| 59.2 | Active | Active | COc1ccc(/C=C2/C(=O)ON=C2C)cc1OC |
| 107 | Active | Active | CC1=NOC(=O)/C1=C/c1c[nH]c2ccccc12 |
| 22.8 | Active | Active | CC1=NOC(=O)/C1=C/c1c(O)ccc2ccccc12 |
